Calls of active or inactive are those of the source.
Assays:
HUVEC [1] = assay: Effect on pro-angiogenic property in human umbilical cord derived endothelial colony forming cells assessed as increase in SHH level by qRT-PCR analysis; format: functional, cell-based
HUVEC [2] = assay: Effect on pro-angiogenic property in human umbilical cord derived endothelial colony forming cells assessed as formation of capillary network on matrigel at 2.5 to 500 nM; format: functional, cell-based; settings: dose 2.5-500 nM
Outline: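 Drug- or vehicle-pretreated ECFCs seeded at 5,000 cells/well on phenol-red-free growth-factor-reduced Matrigel in duplicate; after 24 hr stained with 5 μg/mL calcein 5 min at 37°C, imaged at 2.5×. Total tube length expressed as percentage of vehicle control ±SEM, three independent experiments.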

HUVEC [3] = assay: Effect on pro-angiogenic property in human umbilical cord derived endothelial colony forming cells assessed as increase in DLL1 level by qRT-PCR analysis; format: functional, cell-based
HUVEC [4] = assay: Effect on pro-angiogenic property in human umbilical cord derived endothelial colony forming cells assessed as cell migration treated for 10 hrs measured by crystal violet staining analysis based gap closure assay; format: functional; settings: dose 2.5-20 nM

Measured: Activity

Cc1[nH]c2ccccc2c1CCNCc1ccc(/C=C/C(=O)NO)cc1
active: HUVEC [1] | HUVEC [2] Dose-Dependent Effect | HUVEC [3] | HUVEC [4] Dose-Dependent Effect
